Measured values: ChEMBL document CHEMBL2331137, “Scopoletin and scopolin isolated from Artemisia iwayomogi suppress differentiation of osteoclastic macrophage RAW 264.7 cells by scavenging reactive oxygen species” (J Nat Prod, 2013)
Active and inactive are the calls of the source. The rule behind the calls is not given here.

Columns and labels:
HepG2 [1] = experiment: Antioxidant activity against […]-induced intracellular oxidative stress in human HepG2 cells assessed as DCF fluorescence intensity at 1 to 10 uM; type: functional, cell-based
Method in brief: (§1)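 HepG2 cells cultured 24 h in DMEM, then given compounds (1–10 μM, in DMSO) for 30 min and washed. Stress induced in HBSS with 60 μM AAPH or 1 mM H2O2 for 30 min. DCFH-DA added at 40 μM final, 30 min at 37 °C in the dark; DCF read at Ex 485/Em 535 nm. Trolox 10 μM as reference; % of untreated cells, n = 3.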

HepG2 [2] = experiment: Antioxidant activity against H2O2-induced intracellular oxidative stress in human HepG2 cells assessed as DCF fluorescence intensity at 1 to 10 uM; type: functional, cell-based; method in brief: as §1
RAW264.7 [3] = experiment: Inhibition of RANKL-induced superoxide anion level in mouse RAW264.7 cells at 10 uM by DHE fluorescence intensity assay (reference value: 176.7%); values are per cent of control
RAW264.7 [4] = experiment: Cytotoxicity against mouse RAW264.7 cells at 1 to 10 uM for 5 days by MTT assay; type: cell-based; conditions: raw264.7, 120 h
Method in brief: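 MTT assay: RAW 264.7 cells (2 × 10^4 cells/mL) in DMEM with 10% FBS at 37 °C, 5% CO2, treated with 1–10 μM samples for 5 days. MTT then added for 1 h at 37 °C, formazan dissolved in DMSO, A570 read; percentage proliferation calculated.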

RAW264.7 [5] = experiment: Antiosteoporotic activity in mouse RAW264.7 cells assessed as inhibition of RANKL-induced osteoclastogenesis measured as reduction in TRAP number for 5 days by light microscopy; type: functional, cell-based
Method in brief: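 RAW 264.7 cells seeded at 3 × 10^4/well and given test samples in differentiation medium with 50 ng/mL RANKL, changed every 2 days, for 5 days. Cells fixed in 3.5% formaldehyde 10 min and stained 1 h at 37 °C with a leukocyte acid phosphatase kit. TRAP-positive cells with ≥3 nuclei counted by light microscopy. Expressed as % of RANKL-treated cells; mean ± SD, n = 3.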

[6] = Antioxidant activity assessed as reduction of Cu2+ to Cu+ measured as copper (I) level at 1 uM measured for 1 hr; type: functional
Method in brief: (§2)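 Copper-reducing assay: compounds in ethanol mixed with 0.5 mM CuCl2 and 0.75 mM neocuproine (Cu+ chelator) in 10 mM phosphate buffer. Absorbance at 454 nm read for 1 h; reducing capacity expressed in μM. Trolox as reference; mean ± SD of three experiments.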

RAW264.7 [7] = experiment: Antiosteoporotic activity in mouse RAW264.7 cells assessed as inhibition of RANKL-induced osteoclastogenesis measured as reduction in TRAP activity for 5 days by ELISA; type: functional, cell-based
Method in brief: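 RAW 264.7 cells differentiated 5 days with 50 ng/mL RANKL plus test samples, medium changed every 2 days. Cells then washed with ice-cold PBS, fixed in 3.5% formaldehyde (10 min) and ethanol–acetone 1:1 (1 min). They were incubated 1 h in 50 mM citrate pH 4.5 with 10 mM sodium tartrate and 6 mM PNPP, stopped in 0.1 N NaOH, A405. Expressed as % of untreated control; n = 3.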

[8] = Antioxidant activity assessed as trolox equivalents of peroxyl radical scavenging activity at 1 uM by ORAC assay; type: functional
Method in brief: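 ORAC: fluorescein (40 nM final) exposed to AAPH (20 mM final) as peroxyl radical source, fluorescence recorded every 2 min relative to the initial reading. Net area under the decay curve versus blank computed and expressed as Trolox equivalents, with Trolox at 1 μM as reference; three experiments.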

RAW264.7 [9] = experiment: Inhibition of hydrogen peroxide level in RANKL-treated mouse RAW264.7 cells at 10 uM by DHR fluorescence intensity assay; type: functional, cell-based
RAW264.7 [10] = experiment: Inhibition of RANKL-induced ROS generation in mouse RAW264.7 cells at 10 uM by DCF fluorescence intensity assay (reference value: 143.7%); values are per cent of control
[11] = Antioxidant activity assessed as reduction of Cu2+ to Cu+ measured as copper (I) level at 10 uM measured for 1 hr (reference value: 2.1 uM); type: functional; method in brief: as §2

Row | Compound | Activity (HepG2 [1]) | Activity (HepG2 [2]) | level, % of control at 10 µM (RAW264.7 [3]) | Activity (RAW264.7 [4]) | inhibition (RAW264.7 [5]) | Activity [6] | inhibition (RAW264.7 [7]) | Activity [8] | inhibition (RAW264.7 [9]) | level, % of control at 10 µM (RAW264.7 [10]) | Activity [11]
1 | COc1cc2ccc(=O)oc2cc1O [SCOPOLETIN] | Active | Active | 158% | Non-toxic | Dose-dependent effect | Active | Dose-dependent effect | 3.3 equiv | inactive | 132% | –
2 | Cc1c(C)c2c(c(C)c1O)CCC(C)(C(=O)O)O2 (stereo not given) | – | – | – | – | – | 1.5 µM | – | – | – | – | –
3 | COc1cc2ccc(=O)oc2cc1O[C@@H]1O[C@H](CO)[C@@H](O)[C@H](O)[C@H]1O [SCOPOLIN] | – | Active | 149% | Non-toxic | Dose-dependent effect | – | Dose-dependent effect | 0.4 equiv | inactive | 127% | inactive
